The source made the active and inactive calls. The calls are words filed in the database; no cut-off is given here.
Columns and labels:
[1] = Toxicity in BALB/c nude mouse xenografted with human MDA-MB-436 cells assessed as effect on animal mortality at 1.6 to […], po BID for 28 days followed by treatment was interruption and monitored for additional 2 months; format: organism-based; details: in vivo, dose 1.6-3.1 mg/kg, time 28 day
[2] = Toxicity in BALB/c nude mouse xenografted with human MDA-MB-436 cells assessed as induction of body weight loss at 1.6 to […], po BID for 28 days followed by treatment was interruption and monitored for additional 2 months; format: organism-based; details: in vivo, dose 1.6-3.1 mg/kg, time 28 day
[3] = Clearance in human liver microsomes; format: ADME, Microsome
[4] = Oral bioavailability in Sprague-Dawley rat at 5 mg/kg by LC-MS/MS analysis; format: ADME, organism-based; details: in vivo
In short: (§1)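 Pharmacokinetics in Sprague-Dawley rats, three per group. iv 2 mg/kg in 38% DMA in water; po 5 mg/kg. Plasma was protein-precipitated, diluted with water and analysed by LC-MS/MS using an acetonitrile/0.1% formic acid gradient. Values are means of three rats.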

[5] = Half life in Sprague-Dawley rat at 2 mg/kg, iv by LC-MS/MS analysis; format: ADME, organism-based; details: in vivo
In short: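 Sprague-Dawley rats (n=3) get 2 mg/kg iv formulated in 38% DMA in water. Plasma is protein-precipitated and quantified by LC–MS/MS (C18, acetonitrile/0.1% formic acid gradient). Parameters are means of the three rats.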

[6] = biological target: Solute carrier family 22 member 6 (Homo sapiens, UniProt Q4U2R8); assay: Inhibition of OAT1 (unknown origin)
Solute carrier family 22 member 6, sequence (Q4U2R8 whole entry): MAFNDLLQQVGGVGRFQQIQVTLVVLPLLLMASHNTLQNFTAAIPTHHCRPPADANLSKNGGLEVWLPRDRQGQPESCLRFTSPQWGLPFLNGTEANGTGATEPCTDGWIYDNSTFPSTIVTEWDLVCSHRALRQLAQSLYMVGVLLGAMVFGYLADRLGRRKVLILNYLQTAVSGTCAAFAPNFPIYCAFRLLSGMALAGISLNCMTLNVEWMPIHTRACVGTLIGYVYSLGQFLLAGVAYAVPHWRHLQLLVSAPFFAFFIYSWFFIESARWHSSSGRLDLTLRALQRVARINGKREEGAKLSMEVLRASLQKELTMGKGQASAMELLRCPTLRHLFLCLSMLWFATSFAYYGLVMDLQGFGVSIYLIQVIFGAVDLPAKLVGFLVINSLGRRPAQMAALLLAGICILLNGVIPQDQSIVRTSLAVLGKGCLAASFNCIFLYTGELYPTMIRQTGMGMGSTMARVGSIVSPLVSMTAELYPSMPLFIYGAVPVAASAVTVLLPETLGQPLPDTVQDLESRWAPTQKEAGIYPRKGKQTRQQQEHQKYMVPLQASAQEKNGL

[7] = Clearance in rat liver microsomes; format: ADME, Microsome
[8] = Volume of distribution at steady state in Sprague-Dawley rat at 2 mg/kg, iv by LC-MS/MS analysis; format: ADME, organism-based; details: in vivo, read-out: Vdss; in short: as §1
[9] = Unbound fraction in mouse plasma; format: ADME, cell-free
[10] = Inhibition of PARylation in PBMC in patient with ovarian cancer at >= 10 mg BID during phase I study; format: functional, Homo sapiens; details: dose mg >=10
MDA-MB-436 = assay: Antiproliferation activity against human MDA-MB-436 cells expressing BRCA1 mutant incubated for 7 days by CellTiter-Glo luminescent cell viability assay; format: functional, cell-based; details: MDA-MB-436, 168 h
In short: (§2)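 Seeding density is set per line for log growth over 7 days. Cells attach 16 h, then are treated in duplicate with a 10-point dilution series for 7 days. CellTiter-Glo luminescence (ATP) is read, and viability is expressed relative to mock-treated control. EC50 is the mean of three independent experiments run in triplicate.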

Cytochrome P450 2D6 = Cytochrome P450 2D6 (Homo sapiens, UniProt P10635); assay: Inhibition of CYP2D6 (unknown origin); format: ADME
Cytochrome P450 2D6, sequence (P10635 whole entry): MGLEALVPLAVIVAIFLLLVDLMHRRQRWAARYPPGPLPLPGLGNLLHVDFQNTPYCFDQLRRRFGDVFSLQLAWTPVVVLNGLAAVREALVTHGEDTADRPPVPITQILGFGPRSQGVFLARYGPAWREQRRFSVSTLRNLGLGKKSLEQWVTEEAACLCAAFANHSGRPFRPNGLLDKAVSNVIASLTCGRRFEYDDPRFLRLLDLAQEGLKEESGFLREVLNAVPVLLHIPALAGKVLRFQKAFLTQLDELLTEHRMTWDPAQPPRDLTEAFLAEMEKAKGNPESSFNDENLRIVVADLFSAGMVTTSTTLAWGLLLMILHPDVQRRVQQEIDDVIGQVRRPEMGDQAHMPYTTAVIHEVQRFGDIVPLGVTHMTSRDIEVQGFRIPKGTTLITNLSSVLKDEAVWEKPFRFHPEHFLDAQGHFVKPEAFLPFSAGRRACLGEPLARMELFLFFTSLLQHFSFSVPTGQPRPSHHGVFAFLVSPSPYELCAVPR

hERG (KCNH2) = hERG (KCNH2) (Homo sapiens, UniProt Q12809); assay: Inhibition of human ERG activity at 20 uM by functional cellular assay
hERG (KCNH2), sequence (Q12809 whole entry): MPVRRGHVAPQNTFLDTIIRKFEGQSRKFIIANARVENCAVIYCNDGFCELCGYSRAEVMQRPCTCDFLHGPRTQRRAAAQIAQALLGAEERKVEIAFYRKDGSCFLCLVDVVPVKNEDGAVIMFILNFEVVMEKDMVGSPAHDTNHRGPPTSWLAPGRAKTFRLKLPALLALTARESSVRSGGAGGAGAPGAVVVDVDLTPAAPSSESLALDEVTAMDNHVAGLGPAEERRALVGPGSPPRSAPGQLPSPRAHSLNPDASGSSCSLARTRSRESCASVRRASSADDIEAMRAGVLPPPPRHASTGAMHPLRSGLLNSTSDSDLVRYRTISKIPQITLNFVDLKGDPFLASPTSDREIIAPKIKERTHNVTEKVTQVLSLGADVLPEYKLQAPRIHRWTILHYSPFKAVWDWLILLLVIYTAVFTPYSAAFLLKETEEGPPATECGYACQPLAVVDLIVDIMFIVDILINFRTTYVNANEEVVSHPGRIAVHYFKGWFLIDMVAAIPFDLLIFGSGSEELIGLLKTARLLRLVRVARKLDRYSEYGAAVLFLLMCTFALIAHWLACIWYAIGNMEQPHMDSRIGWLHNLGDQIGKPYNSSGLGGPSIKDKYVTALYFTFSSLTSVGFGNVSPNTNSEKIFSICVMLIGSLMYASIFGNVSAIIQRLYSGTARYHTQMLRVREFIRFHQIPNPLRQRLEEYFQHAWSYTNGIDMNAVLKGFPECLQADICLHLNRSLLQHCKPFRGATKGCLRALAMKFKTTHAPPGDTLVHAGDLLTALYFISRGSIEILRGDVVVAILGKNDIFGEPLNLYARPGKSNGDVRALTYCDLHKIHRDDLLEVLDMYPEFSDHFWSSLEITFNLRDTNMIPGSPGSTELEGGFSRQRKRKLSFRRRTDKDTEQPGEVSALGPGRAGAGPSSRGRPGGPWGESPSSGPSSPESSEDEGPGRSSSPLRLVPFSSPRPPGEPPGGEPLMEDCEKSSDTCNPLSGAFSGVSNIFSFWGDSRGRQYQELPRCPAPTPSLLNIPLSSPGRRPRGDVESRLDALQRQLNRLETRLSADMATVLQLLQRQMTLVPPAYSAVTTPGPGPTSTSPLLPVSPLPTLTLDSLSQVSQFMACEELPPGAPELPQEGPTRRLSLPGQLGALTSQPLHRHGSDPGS

NCI-H209 [11] = assay: Antitumor activity against human NCI-H209 cells xenografted in BALB/c nude mouse assessed as inhibition of tumor growth at […], po BID for 28 days; details: time 28.0 day
[12] = biological target: Solute carrier organic anion transporter family member 1B1 (Homo sapiens, UniProt Q9Y6L6); assay: Inhibition of OATP1B1 (unknown origin)
Solute carrier organic anion transporter family member 1B1, sequence (Q9Y6L6 whole entry): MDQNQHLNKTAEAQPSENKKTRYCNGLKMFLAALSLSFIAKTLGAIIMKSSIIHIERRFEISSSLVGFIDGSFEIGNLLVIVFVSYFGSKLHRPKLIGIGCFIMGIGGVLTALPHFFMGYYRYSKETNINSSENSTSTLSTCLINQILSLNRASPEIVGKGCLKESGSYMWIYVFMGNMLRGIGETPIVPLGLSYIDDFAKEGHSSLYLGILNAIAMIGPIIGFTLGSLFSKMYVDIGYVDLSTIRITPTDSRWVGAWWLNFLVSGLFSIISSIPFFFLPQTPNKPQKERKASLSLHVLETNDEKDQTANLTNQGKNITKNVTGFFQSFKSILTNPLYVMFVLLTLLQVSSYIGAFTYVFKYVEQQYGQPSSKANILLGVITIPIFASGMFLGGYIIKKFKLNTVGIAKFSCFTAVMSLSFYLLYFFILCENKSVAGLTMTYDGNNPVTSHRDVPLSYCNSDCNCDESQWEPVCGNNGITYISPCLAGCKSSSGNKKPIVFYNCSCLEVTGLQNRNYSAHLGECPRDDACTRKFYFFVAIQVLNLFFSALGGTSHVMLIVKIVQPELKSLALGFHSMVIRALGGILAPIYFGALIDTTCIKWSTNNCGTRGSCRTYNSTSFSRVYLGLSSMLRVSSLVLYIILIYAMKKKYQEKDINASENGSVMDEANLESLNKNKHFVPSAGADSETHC

[13] = Ratio of drug level in brain to plasma of C57BL/6 mouse brain at 10 mg/kg, po after 4 hrs; format: ADME, organism-based
In short: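 C57BL/6 mice were given 10 mg/kg po in 0.5% MC and sampled at 1, 2 and 4 h. Brain was homogenized in 3 volumes of saline, and brain and plasma were protein-precipitated with acetonitrile, then measured by LC-MS/MS. Brain (ng/g) was expressed as a percentage of plasma (ng/mL). Values are means of three mice.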

NCI-H209 [14] = assay: Potentiation of TMZ-induced antitumor activity against human NCI-H209 cells xenografted in BALB/c nude mouse assessed as inhibition of tumor growth at […], po BID for 28 days and co-treated with 50 mg/kg, po QD TMZ for 5 consecutive days at start of study and again 14 days later; format: functional, organism-based; details: time 28.0 day
[15] = Clearance in dog liver microsomes; format: ADME, Canis lupus familiaris, Microsome; details: read-out: CLH
[16] = Drug level in C57BL/6 mouse brain at 10 mg/kg, po after 1 hrs; format: ADME, organism-based; details: read-out: Drug uptake
In short: (§3)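 C57BL/6 mice (n=3) dosed orally at 10 mg/kg in 0.5% MC. Plasma and brain are sampled at 1, 2 and 4 h. Brain is homogenized in 3 volumes of saline, then acetonitrile protein precipitation; plasma is likewise precipitated. Both are analysed by LC–MS/MS and reported as means.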

[17] = Cmax in ICR mouse at 10 mg/kg, po by LC-MS/MS analysis; format: ADME, organism-based; set-up: route oral, dose 10 mg/kg; details: in vivo
In short: (§4)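 Male/female unspecified ICR mice, n=3 per route. Intravenous 1 mg/kg in 5% DMA in water; oral 10 mg/kg in 0.5% MC. Plasma is processed by protein precipitation and analysed by LC–MS/MS using an acetonitrile/0.1% formic acid gradient. Values are means of the three animals.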

[18] = biological target: Broad substrate specificity ATP-binding cassette transporter ABCG2 (Homo sapiens, UniProt Q9UNQ0); assay: Inhibition of BCRP (unknown origin) up to 30 uM
Broad substrate specificity ATP-binding cassette transporter ABCG2, sequence (Q9UNQ0 whole entry): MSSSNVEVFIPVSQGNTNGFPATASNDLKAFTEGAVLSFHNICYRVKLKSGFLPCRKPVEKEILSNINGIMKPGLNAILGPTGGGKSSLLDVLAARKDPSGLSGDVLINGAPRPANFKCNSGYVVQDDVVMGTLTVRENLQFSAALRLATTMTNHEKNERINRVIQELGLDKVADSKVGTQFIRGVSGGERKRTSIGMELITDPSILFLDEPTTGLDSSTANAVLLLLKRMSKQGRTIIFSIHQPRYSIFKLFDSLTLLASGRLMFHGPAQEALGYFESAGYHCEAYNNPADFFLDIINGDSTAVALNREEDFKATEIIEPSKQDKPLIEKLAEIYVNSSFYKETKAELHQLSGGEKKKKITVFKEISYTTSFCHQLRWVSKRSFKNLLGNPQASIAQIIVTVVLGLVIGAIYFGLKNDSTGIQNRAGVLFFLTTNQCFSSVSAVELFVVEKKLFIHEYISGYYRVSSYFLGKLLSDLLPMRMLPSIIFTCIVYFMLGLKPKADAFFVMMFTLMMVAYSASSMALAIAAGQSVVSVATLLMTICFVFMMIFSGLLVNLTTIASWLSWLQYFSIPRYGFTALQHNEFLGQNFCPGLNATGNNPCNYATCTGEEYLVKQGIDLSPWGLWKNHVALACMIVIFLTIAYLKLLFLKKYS

[19] = Cmax in Beagle dog at 2 mg/kg, po by LC-MS/MS analysis; format: ADME, organism-based, Canis lupus familiaris; set-up: route oral, dose 2 mg/kg; details: in vivo
In short: (§5)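 Three Beagle dogs; iv dose 1 mg/kg in 25% DMA in water; oral dose 2 mg/kg in 0.5% CMC-Na. Plasma drug concentrations are measured by LC–MS/MS. Values are the mean of three dogs.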

[20] = Drug level in C57BL/6 mouse brain at 10 mg/kg, po after 4 hrs; format: ADME, organism-based; details: read-out: Drug uptake; in short: as §3
[21] = AUC (0 to infinity) in Beagle dog at 1 mg/kg, iv by LC-MS/MS analysis; format: ADME, organism-based, Canis lupus familiaris; set-up: time infinity, route intravenous, dose 1 mg/kg; details: in vivo; in short: as §5
[22] = Clearance in Beagle dog at 1 mg/kg, iv by LC-MS/MS analysis; format: ADME, organism-based, Canis lupus familiaris; details: in vivo; in short: as §5
[23] = Half life in Beagle dog at 2 mg/kg, po by LC-MS/MS analysis; format: ADME, organism-based, Canis lupus familiaris; details: in vivo; in short: as §5
[24] = AUC (0 to infinity) in Beagle dog at 2 mg/kg, po by LC-MS/MS analysis; format: ADME, organism-based, Canis lupus familiaris; set-up: route oral, time infinity, dose 2 mg/kg; details: in vivo; in short: as §5
[25] = Clearance in ICR mouse at 1 mg/kg, iv by LC-MS/MS analysis; format: ADME, organism-based; details: in vivo; in short: as §4
[26] = biological target: Solute carrier family 22 member 2, OCT2 (Homo sapiens) (UniProt O15244); assay: Inhibition of OCT2 (unknown origin) up to 50 uM; details: dose microM <=50
Solute carrier family 22 member 2, OCT2 (Homo sapiens), sequence (O15244 whole entry, looked up): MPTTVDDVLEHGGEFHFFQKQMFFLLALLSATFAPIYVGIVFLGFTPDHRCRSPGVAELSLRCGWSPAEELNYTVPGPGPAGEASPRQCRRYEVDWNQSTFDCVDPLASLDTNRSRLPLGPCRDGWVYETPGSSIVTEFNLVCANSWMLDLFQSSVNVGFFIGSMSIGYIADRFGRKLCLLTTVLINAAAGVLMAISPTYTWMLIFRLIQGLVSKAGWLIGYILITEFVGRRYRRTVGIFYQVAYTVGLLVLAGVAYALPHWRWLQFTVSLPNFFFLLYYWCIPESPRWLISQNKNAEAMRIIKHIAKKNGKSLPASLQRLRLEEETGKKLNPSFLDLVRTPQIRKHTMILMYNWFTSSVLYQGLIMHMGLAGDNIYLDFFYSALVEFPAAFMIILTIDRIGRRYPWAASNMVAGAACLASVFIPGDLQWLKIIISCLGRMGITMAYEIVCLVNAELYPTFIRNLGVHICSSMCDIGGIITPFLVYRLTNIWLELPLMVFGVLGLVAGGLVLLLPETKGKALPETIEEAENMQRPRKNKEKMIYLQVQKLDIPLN

[27] = Antiproliferation activity against human UWB1289 cells expressing BRCA1 mutant incubated for 7 days by CellTiter-Glo luminescent cell viability assay; format: functional, cell-based; details: UWB1289, 168 h; in short: as §2
[28] = Toxicity in BALB/c nude mouse xenografted with human NCI-H209 cells assessed as induction of body weight loss at […], po BID for 28 days and co-treated with 50 mg/kg, po QD TMZ for 5 consecutive days at start of study and again 14 days later relative to TMZ alone; format: organism-based; details: in vivo, dose 0.75 mg/kg, time 28 day
[29] = Tmax in Sprague-Dawley rat at 5 mg/kg, po by LC-MS/MS analysis; details: in vivo

C[C@]12CCCN1CC1=NNC(=O)c3cc(F)cc4[nH]c2c1c34 [PAMIPARIB]
Activity [1]: Non-Toxic
Activity [2]: Non-Toxic
microsomal CLint [3]: 7.9 µL/min/mg
bioavailability [4]: 93.7%
half-life [5]: 5.3 h
IC50 [6]: 47.8 µM
microsomal CLint [7]: 7.2 µL/min/mg
Vd [8]: 6.92 L/kg
fraction unbound [9]: 0.15
inhibition (INH) [10]: >80%
EC50 (MDA-MB-436): 0.0106 µM
IC50 (Cytochrome P450 2D6): > 10 µM
inhibition at 20 µM (hERG (KCNH2)): 51%
TGI (NCI-H209 [11]): inactive
IC50 [12]: 19.4 µM
BPR [13]: 19.1%
TGI (NCI-H209 [14]): Active
microsomal CLint [15]: 9.5 µL/min/mg
concentration at 1 h [16]: 613 ng/g
Cmax [17]: 2710 ng/mL
inhibition (INH) [18]: Not Active
Cmax [19]: 502 ng/mL
concentration at 4 h [20]: 135 ng/g
AUC(0-inf) [21]: 1080 ng·h/mL
CL [22]: 15.2 mL/min/kg
half-life [23]: 3.62 h
AUC(0-inf) [24]: 1600 ng·h/mL
CL [25]: 29.9 mL/min/kg
inhibition [26]: inactive
EC50 [27]: 0.0538 µM
Activity [28]: Non-Toxic
Tmax [29]: 1 h

From ChEMBL document CHEMBL4673340 (J Med Chem, 2020)
